# Measurements of several laboratories.
# Organism: Trypanosoma brucei
# Effect on: parasite growth
Structure (SMILES),test,system,setting,EC50 [nM]
CCCCCC(=O)NC(Cc1c[nH]c2ccccc12)C(=O)NC(Cc1c[nH]c2ccccc12)C(=O)NC(CC(C)C)C(=O)C1(C)CO1 (stereo not drawn),SYBR Green,,72 h,< 500
Cc1cc(C)c(C#N)c(SCC(=O)c2ccccc2O)n1,resazurin,,,> 64000
O=c1c(O[C@@H]2O[C@H](CO)[C@H](O)[C@H](O)[C@H]2O)c(-c2ccc(O)c(O)c2)oc2cc(O)cc(O)c12,resazurin,,48 h,50000
CC(=O)O[C@H]1C(=O)[C@@]2(C)[C@H]([C@H](OC(=O)c3ccccc3)[C@]3(O)C[C@H](OC(=O)[C@H](O)[C@@H](NC(=O)c4ccccc4)c4ccccc4)C(C)=C1C3(C)C)[C@]1(OC(C)=O)CO[C@@H]1C[C@@H]2O,,,,7.6
O=C(N/N=C/c1ccc([N+](=O)[O-])o1)c1cn(Cc2ccccc2)c2ccc(Oc3ccccc3)cc2c1=O,resazurin,,72 h,320
N=C(N)c1ccc(OCCCCCOc2ccc(C(=N)N)cc2)cc1,SYBR Green,RHODESIENSE,,27
COc1ccc2c(c1)c(=O)c(C(=O)NN)cn2Cc1ccc(C)cc1,resazurin,,72 h,> 4000
Cc1cc(C)c(C#N)c(SCC(=O)c2ccccc2C)n1,resazurin,,,25800
Cc1ccc(Cn2cc(C(=O)N/N=C/c3ccc([N+](=O)[O-])s3)c(=O)c3cc(Br)ccc32)cc1,resazurin,,72 h,140
CCCCCC(=O)NC(Cc1ccc(NC(=O)OC(C)(C)C)cc1)C(=O)NC(Cc1ccc(NC(=O)OC(C)(C)C)cc1)C(=O)NC(CC(C)C)C(=O)C1(C)CO1 (stereo not drawn),SYBR Green,,72 h,465
Cc1cc(C)c(C#N)c(SCC(=O)c2cccc(N)c2)n1,resazurin,RHODESIENSE,,41400
O=C(N/N=C/c1ccc([N+](=O)[O-])o1)c1cn(Cc2ccccc2)c2ccccc2c1=O,resazurin,,72 h,570
